Laboratory results: ChEMBL document CHEMBL4371057, “Hydroxamic Acid Inhibitors Provide Cross-Species Inhibition of Plasmodium M1 and M17 Aminopeptidases” (J Med Chem, 2019)

What was measured:
[1] = Selectivity ratio of Ki for Plasmodium falciparum C-terminal His6-tagged M1 aminopeptidase (195 to 1085 residues) expressed in Escherichia coli BL21(DE3) to Ki for Plasmodium vivax C-terminal His6-tagged M1 aminopeptidase (195 to 1097 residues) expressed in Escherichia coli BL21(DE3)
[2] = Inhibition of Plasmodium vivax C-terminal His6-tagged M1 aminopeptidase (195 to 1097 residues) expressed in Escherichia coli BL21(DE3) preincubated for 20 mins followed by L-leucine-7-amido-4-methylcoumarin addition by Morrison equation analysis
Outline: (§1)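 Recombinant enzymes (Ni-NTA then size exclusion) were preincubated 20 min with inhibitor in 100 mM Tris-HCl pH 8.0, with 2 mM CoCl2 for Pf-M17 and 1 mM for Pv-M17. Leu-AMC substrate: 20 μM (Pf-M1), 40 μM (Pv-M1), 10 μM (both M17). Read at 37 °C, 355/460 nm, to steady-state velocity. Ki from a Morrison tight-binding fit; biological triplicate from three protein preparations.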

[3] = Inhibition of Plasmodium falciparum C-terminal His6-tagged M17 aminopeptidase (85 to 605 residues) expressed in Escherichia coli BL21(DE3) preincubated for 20 mins followed by L-leucine-7-amido-4-methylcoumarin addition by Morrison equation analysis
Outline: as §1

[4] = Inhibition of Plasmodium vivax C-terminal His6-tagged M17 aminopeptidase (203 to 621 residues) expressed in Escherichia coli BL21(DE3) preincubated for 20 mins followed by L-leucine-7-amido-4-methylcoumarin addition by Morrison equation analysis
Outline: as §1

[5] = Inhibition of Plasmodium falciparum C-terminal His6-tagged M1 aminopeptidase (195 to 1085 residues) expressed in Escherichia coli BL21(DE3) preincubated for 20 mins followed by L-leucine-7-amido-4-methylcoumarin addition by Morrison equation analysis
Outline: as §1

[6] = Growth inhibition of HEK293 cells at 40 uM after 72 hrs by resazurin dye based assay relative to control; assay type: cell-based; conditions: human, read-out: GI
Outline: (§2)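 HEK293 cells kept in DMEM with 10% FBS. Exposed to compounds for 72 h at 37 °C, 5% CO2, using the same dilution scheme as the parasite assay (top 40 μM). Medium then replaced with 44 μM resazurin, and fluorescence (530/595 nm) read after 5–6 h.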

Plasmodium falciparum [7] = assay: Antimalarial activity against Plasmodium falciparum Dd2 after 72 hrs by DAPI staining-based confocal imaging analysis; assay type: functional, organism-based
Outline: (§3)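 Exposed to a 16-point dose series (40 μM to 0.4 nM final, 0.4% DMSO) for 72 h at 37 °C in 90% N2/5% CO2/5% O2. DAPI-stained and imaged confocally. Two biological replicates, each with two technical repeats.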

[8] = Growth inhibition of HEK293 cells at 10 uM after 72 hrs by resazurin dye based assay relative to control; assay type: cell-based; conditions: human, read-out: GI
Outline: as §2

Plasmodium falciparum [9] = assay: Antimalarial activity against Plasmodium falciparum 3D7 after 72 hrs by DAPI staining-based confocal imaging analysis; assay type: functional, organism-based; conditions: 3D7, 72 h
Outline: as §3

[10] = Selectivity index, ratio of CC50 for HEK293 cells to IC50 for Plasmodium falciparum 3D7; assay type: toxicity; conditions: human, read-out: Ratio CC50/IC50
[11] = Cytotoxicity against HEK293 cells after 72 hrs by resazurin dye based assay; assay type: cell-based; conditions: human
Outline: as §2

[12] = Plasmodium falciparum, Dd2, 72 h, read-out: IC50

Compound: O=C(NC(C(=O)NO)c1ccc(-c2cc(F)c(F)c(F)c2)cc1)C1CCCC1 (centres undefined)
- Ratio Ki [1]: 10
- Ki [2]: 13.1 nM
- Ki [3]: 300 nM
- Ki [4]: 336 nM
- Ki [5]: 285 nM

Compound: O=C(NO)C(NC(=O)C(F)(F)C(F)(F)F)c1ccc(-c2cc(F)c(F)c(F)c2)cc1 (centres undefined)
- Ratio Ki [1]: 10
- Ki [2]: 90 nM
- Ki [3]: 200 nM
- Ki [4]: 97.5 nM
- Ki [5]: 815 nM

Compound: O=C(CC1CCCCC1)NC(C(=O)NO)c1ccc(-c2cc(F)c(F)c(F)c2)cc1 (centres undefined)
- Ratio Ki [1]: 10
- Ki [2]: 13.2 nM
- Ki [3]: 288 nM
- Ki [4]: 148 nM
- Ki [5]: 812 nM

Compound: O=C(NO)[C@@H](NC(=O)[C@@H](F)C(F)(F)F)c1ccc(-c2cc(F)c(F)c(F)c2)cc1 (racemic)
- Ratio Ki [1]: 10
- Ki [2]: 211 nM
- Ki [3]: 2190 nM
- Ki [4]: 1240 nM
- Ki [5]: 1490 nM

Compound: O=C(NC(C(=O)NO)c1ccc(-c2cc(F)c(F)c(F)c2)cc1)C1CC1 (centres undefined)
- Ratio Ki [1]: 10
- Ki [2]: 90.6 nM
- Ki [3]: 492 nM
- Ki [4]: 572 nM
- Ki [5]: 532 nM

Compound: CCc1nc(N)nc(N)c1-c1ccc(Cl)cc1 [PYRIMETHAMINE]
- inhibition at 72 h, 40 µM [6]: 53.7%
- IC50 (Plasmodium falciparum [7]): Not Active
- inhibition at 72 h, 10 µM [8]: 34.4%
- IC50 (Plasmodium falciparum [9]): 5.1 nM
- selectivity ratio [10]: ≥ 1960
- CC50 at 72 h [11]: ≥ 20000 nM

Compound: C[C@H]1[C@@H](O)O[C@@H]2O[C@@]3(C)CC[C@H]4[C@H](C)CC[C@@H]1[C@@]24OO3 [ARTENIMOL]
- IC50 (Plasmodium falciparum [7]; [12]): 0.4 nM
- inhibition at 72 h, 10 µM [8]: 31%
- IC50 (Plasmodium falciparum [9]): 0.5 nM

Compound: CCN(CC)CCCC(C)Nc1ccnc2cc(Cl)ccc12 (centres undefined) [CHLOROQUINE]
- inhibition at 72 h, 40 µM [6]: 57%
- inhibition at 72 h, 10 µM [8]: 17.3%
- CC50 at 72 h [11]: ≥ 20000 nM

Compound: O=C(CC1CC2CCC1C2)NC(C(=O)NO)c1ccc(-c2cc(F)c(F)c(F)c2)cc1 (centres undefined)
- Ratio Ki [1]: 10
- Ki [2]: 12.7 nM
- Ki [3]: 127 nM
- inhibition at 72 h, 40 µM [6]: 19.7%
- IC50 (Plasmodium falciparum [7]; [12]): 120 nM
- Ki [4]: 93.1 nM
- inhibition at 72 h, 10 µM [8]: 0.6%
- IC50 (Plasmodium falciparum [9]): 220 nM
- Ki [5]: 136 nM

Compound: O=C(CC(F)(F)F)NC(C(=O)NO)c1ccc(-c2cc(F)c(F)c(F)c2)cc1 (centres undefined)
- Ratio Ki [1]: 10
- Ki [2]: 149 nM
- Ki [3]: 999 nM
- Ki [4]: 1050 nM
- Ki [5]: 537 nM

Compound: O=C(NC(C(=O)NO)c1ccc(-c2cc(F)c(F)c(F)c2)cc1)C1CCOCC1 (centres undefined)
- Ratio Ki [1]: 10
- Ki [2]: 159 nM
- Ki [3]: 290 nM
- Ki [4]: 494 nM
- Ki [5]: 431 nM

Compound: C[C@H]1[C@H](OC(=O)CCC(=O)O)O[C@@H]2O[C@@]3(C)CC[C@H]4[C@H](C)CC[C@@H]1[C@@]24OO3 [ARTESUNATE]
- IC50 (Plasmodium falciparum [7]; [12]): 1 nM
- inhibition at 72 h, 10 µM [8]: 42.3%
- IC50 (Plasmodium falciparum [9]): 1.6 nM

Compound: CC(C)C(=O)NC(C(=O)NO)c1ccc(-c2cc(F)c(F)c(F)c2)cc1 (centres undefined)
- Ratio Ki [1]: 10
- Ki [2]: 38.9 nM
- Ki [3]: 426 nM
- Ki [4]: 325 nM
- Ki [5]: 417 nM

Compound: CC(C)(C)C(=O)NC(C(=O)NO)c1ccc(-c2cc(F)c(F)c(F)c2)cc1 (centres undefined)
- Ratio Ki [1]: 10
- Ki [2]: 14.1 nM
- Ki [3]: 147 nM
- inhibition at 72 h, 40 µM [6]: 80.7%
- IC50 (Plasmodium falciparum [7]; [12]): 81.7 nM
- Ki [4]: 74.8 nM
- inhibition at 72 h, 10 µM [8]: 1.1%
- IC50 (Plasmodium falciparum [9]): 83.1 nM
- Ki [5]: 331 nM
- selectivity ratio [10]: ≥ 241
- CC50 at 72 h [11]: ≥ 20000 nM

Compound: O=C(CC1CCCC1)NC(C(=O)NO)c1ccc(-c2cc(F)c(F)c(F)c2)cc1 (centres undefined)
- Ratio Ki [1]: 28.5
- Ki [2]: 7.58 nM
- Ki [3]: 138 nM
- inhibition at 72 h, 40 µM [6]: -1%
- IC50 (Plasmodium falciparum [7]; [12]): 125 nM
- Ki [4]: 211 nM
- inhibition at 72 h, 10 µM [8]: 3.1%
- IC50 (Plasmodium falciparum [9]): 168 nM
- Ki [5]: 216 nM

Compound: O=C(NC(C(=O)NO)c1ccc(-c2cc(F)c(F)c(F)c2)cc1)C1CCC1 (centres undefined)
- Ratio Ki [1]: 10
- Ki [2]: 29.8 nM
- Ki [3]: 185 nM
- inhibition at 72 h, 40 µM [6]: 48.2%
- IC50 (Plasmodium falciparum [7]; [12]): 120 nM
- Ki [4]: 371 nM
- inhibition at 72 h, 10 µM [8]: 6%
- IC50 (Plasmodium falciparum [9]): 126 nM
- Ki [5]: 236 nM
- selectivity ratio [10]: ≥ 158

Compound: O=C(NC(C(=O)NO)c1ccc(-c2cc(F)c(F)c(F)c2)cc1)C1CCCCC1 (centres undefined)
- Ratio Ki [1]: 10
- Ki [2]: 37.6 nM
- Ki [3]: 195 nM
- Ki [4]: 178 nM
- Ki [5]: 818 nM

Compound: O=C(CC1CCC1)NC(C(=O)NO)c1ccc(-c2cc(F)c(F)c(F)c2)cc1 (centres undefined)
- Ratio Ki [1]: 62.1
- Ki [2]: 2.85 nM
- Ki [3]: 306 nM
- inhibition at 72 h, 40 µM [6]: 5.6%
- IC50 (Plasmodium falciparum [7]; [12]): 29.2 nM
- Ki [4]: 75.6 nM
- inhibition at 72 h, 10 µM [8]: 6.3%
- IC50 (Plasmodium falciparum [9]): 55.4 nM
- Ki [5]: 177 nM

Compound: COc1ccc2nc3cc(Cl)ccc3c(Nc3cc(CN4CCCC4)c(O)c(CN4CCCC4)c3)c2n1 [PYRONARIDINE]
- inhibition at 72 h, 40 µM [6]: 95.6%
- IC50 (Plasmodium falciparum [7]; [12]): 7.9 nM
- inhibition at 72 h, 10 µM [8]: 102%
- IC50 (Plasmodium falciparum [9]): 7 nM
- selectivity ratio [10]: 507
- CC50 at 72 h [11]: 3550 nM

Compound: O=C(CC1CC1)NC(C(=O)NO)c1ccc(-c2cc(F)c(F)c(F)c2)cc1 (centres undefined)
- Ratio Ki [1]: 10
- Ki [2]: 17.9 nM
- Ki [3]: 270 nM
- inhibition at 72 h, 40 µM [6]: 37.6%
- IC50 (Plasmodium falciparum [7]; [12]): 109 nM
- Ki [4]: 303 nM
- inhibition at 72 h, 10 µM [8]: 6.4%
- IC50 (Plasmodium falciparum [9]): 136 nM
- Ki [5]: 202 nM

Compound: O=C(N[C@@H](C(=O)NO)c1ccc(-c2cc(F)c(F)c(F)c2)cc1)[C@@H](F)C(F)(F)F (racemic)
- Ratio Ki [1]: 10
- Ki [2]: 11.2 nM
- Ki [3]: 814 nM
- Ki [4]: 382 nM
- Ki [5]: 257 nM

Compound: COc1ccc(C[C@H](N)C(=O)N[C@H]2[C@@H](O)[C@H](n3cnc4c(N(C)C)ncnc43)O[C@@H]2CO)cc1 [PUROMYCIN]
- inhibition at 72 h, 40 µM [6]: 105%
- IC50 (Plasmodium falciparum [7]; [12]): 107 nM
- inhibition at 72 h, 10 µM [8]: 105%
- IC50 (Plasmodium falciparum [9]): 111 nM
- selectivity ratio [10]: 4.5
- CC50 at 72 h [11]: 500 nM

Compound: CCC(=O)NC(C(=O)NO)c1ccc(-c2cc(F)c(F)c(F)c2)cc1 (centres undefined)
- Ratio Ki [1]: 10
- Ki [2]: 66.3 nM
- Ki [3]: 158 nM
- Ki [4]: 108 nM
- Ki [5]: 913 nM
